Data reported in ChEMBL document CHEMBL2029301, “Development of a series of 3-hydroxyquinolin-2(1H)-ones as selective inhibitors of HIV-1 reverse transcriptase associated RNase H activity” (Bioorg Med Chem Lett, 2012).
The source made the active and inactive calls. No cut-off for these calls is given here.

Tests used:
[1] = Cytotoxicity against human MT4 cells; type: cell-based
[2] = target: T1, Human immunodeficiency virus type 1 reverse transcriptase (Human immunodeficiency virus 1, UniProt Q72547); experiment: Inhibition of HIV1 reverse transcriptase RNase H activity
[3] = system: Human immunodeficiency virus 1; experiment: Antiviral activity against HIV1 infected in MT4 cells assessed as inhibition of virus-induced cytopathic effect; type: functional, organism-based; settings: Human immunodeficiency virus 1, MT4
[4] = target: Human immunodeficiency virus type 1 reverse transcriptase (Human immunodeficiency virus 1) (UniProt Q72547); experiment: Inhibition of HIV1 reverse transcriptase RNase H activity assessed as remaining activity at 100 uM
Method in brief: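 In vitro HIV-1 RT-associated RNase H activity measured with compound at 100 µM, expressed as percentage of remaining enzyme activity.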

[5] = target: Human immunodeficiency virus type 1 integrase (Human immunodeficiency virus 1, UniProt Q7ZJM1); experiment: Inhibition of HIV1 integrase
Human immunodeficiency virus type 1 integrase, sequence (Q7ZJM1 whole entry): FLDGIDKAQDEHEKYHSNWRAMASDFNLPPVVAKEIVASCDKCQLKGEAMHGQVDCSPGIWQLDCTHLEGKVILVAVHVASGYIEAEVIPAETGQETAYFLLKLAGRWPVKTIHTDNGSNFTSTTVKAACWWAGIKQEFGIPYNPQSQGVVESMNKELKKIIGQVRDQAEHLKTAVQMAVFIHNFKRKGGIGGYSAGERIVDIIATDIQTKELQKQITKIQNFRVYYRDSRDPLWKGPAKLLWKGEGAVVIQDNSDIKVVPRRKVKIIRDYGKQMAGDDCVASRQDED
Method in brief: (§1)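 Mg-dependent HIV-1 integrase and RT RNA-dependent DNA polymerase activities measured in vitro, with compounds tested at concentrations up to 250 µM.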

[6] = target: T1, Human immunodeficiency virus type 1 reverse transcriptase; experiment: Inhibition of HIV1 reverse transcriptase associated RNA dependent polymerase activity; method in brief: as §1
[7] = system: Human immunodeficiency virus 1; experiment: Selectivity ratio of IC50 for HIV1 integrase to IC50 for reverse transcriptase Rnase H activity
[8] = target: Human immunodeficiency virus type 1 reverse transcriptase (Human immunodeficiency virus 1) (UniProt Q72547); experiment: Selectivity ratio of IC50 for HIV1 reverse transcriptase associated RNA dependent polymerase activity to IC50 for reverse transcriptase Rnase H activity
[9] = system: Human immunodeficiency virus 1; experiment: Binding affinity to HIV1 Reverse transcriptase RNase H domain p15 assessed as intrinsic fluorescence quenching at 100 uM by fluorimetry
Method in brief: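 Recombinant isolated HIV-1 RT RNase H domain (p15) excited at 290 nm to maximise the tryptophan signal. Ligand binding at the active site is read as quenching of intrinsic fluorescence. HTHI (2-hydroxy-1,2,3,4-tetrahydroisoquinoline-1,3-dione) serves as positive control.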

Row | IC50 [2] [µM] | EC50 [3] [µM] | Activity [4] [%] | IC50 [5] [µM] | IC50 [6] [µM] | Ratio IC50 [7] | Ratio IC50 [8] | Activity [9] | Structure (SMILES) | CC50 [1] [µM]
1 | 59 | > 250 |  |  |  |  |  |  | O=C(O)c1c(O)c(O)nc2ccccc12 | > 250
2 | > 100 | > 250 | 100 |  |  |  |  |  | CCOC(=O)c1c(O)c(=O)[nH]c2ccc(N)cc12 | 250
3 | > 100 | > 238 | 100 |  |  |  |  |  | CCOC(=O)c1c(O)c(=O)[nH]c2c(F)cccc12 | 238
4 | 64 | > 118 |  |  |  |  |  |  | CCOC(=O)c1c(O)c(=O)[nH]c2ccc([N+](=O)[O-])cc12 | 118
5 | > 100 | > 250 | 88 |  |  |  |  |  | O=C(O)c1c(O)c(=O)[nH]c2c(F)cccc12 | > 250
6 | 49 | > 22 |  |  |  |  |  |  | CCCCCCNC(=O)c1c(O)c(=O)[nH]c2c(F)cccc12 | 22
7 | > 100 | > 250 | 100 |  |  |  |  |  | O=C(O)c1c(O)c(=O)[nH]c2ccc(F)cc12 | 250
8 | 19 | > 29 |  | > 250 | > 250 |  |  |  | COc1ccc(CNC(=O)c2c(O)c(=O)[nH]c3ccc(F)cc23)cc1 | 29
9 |  |  | 97 |  |  |  |  |  | O=c1[nH]c2ccccc2cc1O | 115
10 | 97 | > 250 |  |  |  |  |  |  | O=C(O)c1c(O)c(=O)[nH]c2ccc([N+](=O)[O-])cc12 | > 250
11 | > 100 | > 134 | 100 |  |  |  |  |  | CCOC(=O)c1c(O)c(=O)[nH]c2ccc(F)cc12 | 134
12 | 18 | > 28 |  | > 250 | > 250 | > 14 | > 14 |  | O=C(NCc1ccc(F)cc1)c1c(O)c(=O)[nH]c2ccc(Cl)cc12 | 28
13 | 75 | > 6.8 |  |  |  |  |  |  | O=C(NCc1ccc(F)cc1)c1c(O)c(=O)[nH]c2c(F)cccc12 | 8
14 | 22 | > 24 |  | > 250 | > 250 |  |  |  | O=C(NCc1ccc(F)cc1)c1c(O)c(=O)[nH]c2ccc(F)cc12 | 24
15 | 19 | > 29 |  | > 250 | > 250 |  |  | Active | O=C(NCc1ccc(F)cc1)c1c(O)c(=O)[nH]c2ccccc12 | 29
16 | 74 | > 8 |  |  |  |  |  |  | COc1ccc(CNC(=O)c2c(O)c(=O)[nH]c3c(F)cccc23)cc1 | 8
17 | 16 | > 210 |  |  |  |  |  |  | CCOC(=O)c1c(O)c(O)nc2ccccc12 | 210
18 | > 100 | > 117 | 100 |  |  |  |  |  | CCOC(=O)c1c(O)c(=O)[nH]c2ccc(Cl)cc12 | 117
19 | > 100 | > 250 | 100 |  |  |  |  |  | O=C(O)c1c(O)c(=O)[nH]c2ccc(Cl)cc12 | > 250
